# In the library only some 0.9% were active in any assay of this set; here they are far more common.
# SKN-1 block: blocks SKN-1 activity in C. elegans; C. elegans VP596 Pgst-4::GFP/RFP ratio, acrylamide-induced, 24 h; inhibition, % at 21.8 µM; 0.49% of 360,000 active;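 active = interference check ratio from 0.5 to 1.5 plus GFP to RFP signal ratio inhibition reaching or exceeding a fixed threshold, cut at about 30% in these data, passing the limit was not always enough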
# DAGLB inh: diacylglycerol lipase beta (human) inhibition; inhibition, % at 5.17 µM; AID 504411; 0.059% of 340,000 active; HEK293T DAGLB membrane lysate, EnzChek fluorogenic substrate; in the data active = inhibition above about 34%;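 also: 0% = enzyme with vehicle and 100% = wells lacking enzyme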
# Target sequence (Q8NCG7 whole entry, looked up): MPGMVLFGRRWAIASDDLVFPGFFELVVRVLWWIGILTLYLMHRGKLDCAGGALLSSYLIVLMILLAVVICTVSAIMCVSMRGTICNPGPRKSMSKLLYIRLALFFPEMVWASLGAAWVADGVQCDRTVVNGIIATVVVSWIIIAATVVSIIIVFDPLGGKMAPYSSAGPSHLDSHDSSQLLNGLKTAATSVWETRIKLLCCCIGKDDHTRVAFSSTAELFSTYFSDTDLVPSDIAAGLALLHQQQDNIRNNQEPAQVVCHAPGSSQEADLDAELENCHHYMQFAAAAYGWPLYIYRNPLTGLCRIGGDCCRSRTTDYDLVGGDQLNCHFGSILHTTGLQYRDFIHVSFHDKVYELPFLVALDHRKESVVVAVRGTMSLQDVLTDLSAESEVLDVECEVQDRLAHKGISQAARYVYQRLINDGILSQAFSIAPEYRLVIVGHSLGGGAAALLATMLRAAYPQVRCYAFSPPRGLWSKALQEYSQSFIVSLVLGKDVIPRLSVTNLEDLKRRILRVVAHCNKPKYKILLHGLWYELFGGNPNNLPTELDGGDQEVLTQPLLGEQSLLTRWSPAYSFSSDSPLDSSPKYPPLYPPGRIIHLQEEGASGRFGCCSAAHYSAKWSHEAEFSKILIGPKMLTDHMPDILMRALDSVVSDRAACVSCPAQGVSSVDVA
# Tn6 DDE FP: disrupts Tn6 cyclic peptide binding to fibrin D-Dimer-E complex; P02675; Fibrin DD(E) TRITC-Tn6 fluorescence polarization displacement; inhibition, % at 8.3 µM; 0.21% of 370,000 active;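 active = inhibition above a per-campaign cutoff: mean of compounds within control limits plus 3 SD, cut at about 15% in these data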;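 also: 0% = median of all compound wells on the plate and 100% = blocking peptide control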
# DDE Tn7 FP inh: inhibitors of Tn7 peptide binding to human fibrin DD(E); P02675; FP displacement of FITC-Tn7 peptide from fibrin DD(E); 0% = median of compound wells per plate; inhibition, % at 8.3 µM; 0.13% of 370,000 active;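 active = inhibition above the mean of compounds falling within the control limits plus 3 SD of them, cut at about 14% in these data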;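 also: 0% = plate median of compound wells and 100% = 10 µM Aha-Tn7 peptide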
#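 Test system – human fibrin DD(E) · Times – 10 min preincubation, 3 h with tracer, room temperature · Detection – fluorescence polarization of the labelled Tn7 tracer · Measure – percent inhibition normalized to high-control wells · Benchmarks – high control wells with 10 µM unlabelled Aha-Tn7 peptide (full inhibition) · Repeats – singlicate testing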
# PolyA inhibitor: yeast polyadenylation inhibition; S. cerevisiae SKY197-pL101 polyadenylation reporter, beta-gal luminescence; efflux-impaired pdr1/pdr3 knockout yeast; score 100 = 6 SD above DMSO; activity score, % at 12 µM; 0.02% of 300,000 active; AID 1875;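 active = lowest replicate activity score at least 50, where 100 means six control SD above control mean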;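 also: yeast exposed to compound for 9 h at 30 °C; higher score means more reporter readthrough which indicates perturbed polyadenylation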
# MT1-MMP act inh: MT1-MMP (human) activation inhibition; AID 651647; HT1080 RFP-PRO-GFP cells, GFP/RFP ratio fluorescence, overnight; percent of plate control window, DMSO zero; 0.061% of 360,000 active; GFP/RFP ratio change, % at 20 µM; P50281;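 active = GFP/RFP ratio change of at least 30% with cell ATP level not reduced by more than half and red fluorescence within 50% of control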
#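 Assay system: HT1080 RFP-PRO-GFP cells | Dosing: 20 µM single dose, 1% DMSO | Incubation: Cells overnight before dosing, compound overnight, 37 °C, 5% CO2 | Evaluation: GFP/RFP fluorescence ratio | Control set: DMSO-only wells and HT1080 RFP-L50D-GFP cell wells as references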
# Starred values were filed as active, the others as inactive; . = no result shown; + = active, no number.
SMILES,SKN-1 block,DAGLB inh,Tn6 DDE FP,DDE Tn7 FP inh,PolyA inhibitor,MT1-MMP act inh
Clc1ccc(Cc2nc(-c3cccnc3)no2)cc1,41*,-2,4,2,17,0
Cc1ccc(-n2c(CNc3ccc(F)cc3)nnc2SCC(=O)NCc2ccco2)cc1,-18,2,0,4,0,6
Cc1noc(C)c1S(=O)(=O)N1CCCC(C(=O)NCCc2ccc(Cl)cc2)C1 (centres undefined),47*,-1,1,-2,13,-2
O=C(NNC(=S)NC1CC2C=CC1C2)c1cccnc1 (centres undefined),16,.,-1,-10,66*,1
Cc1c(C(=O)Nc2nonc2-c2ccc(F)cc2)oc2ccc(F)cc12,4,-4,-10,-4,103*,-8
CN(CC(=O)Nc1nc2ccccc2s1)S(=O)(=O)c1ccc(Cl)cc1,36*,-2,-8,2,-6,-3
Cc1ccc2cc(NC(=O)c3ccc(C(C)(C)C)cc3)ccc2n1,28,-3,-3,-4,-4,5
CCCC1=NN2C(=N)/C(=C\c3ccc(SCc4ccco4)o3)C(=O)N=C2S1,44*,14,.,.,6,-66
Cc1cccc(C)c1OCC(O)CN(Cc1ccccc1O)C1CCCCC1 (centres undefined),37*,-6,0,6,-7,-20
N/C(=N\OC(=O)c1cccs1)c1ccc(Cl)cc1,52*,.,-2,2,-17,2
COc1cccc2c1C(=O)c1c(O)c3c(c(O)c1C2=O)CC(O)(C(C)=O)CC3OC1CC(O)C(O)C(C)O1 (centres undefined),66,-20,+,26*,.,-17
O=C(Nc1ccc(F)cc1)OCc1cn(Cc2ccc(C(F)(F)F)cc2)nn1,.,.,2,2,.,.
c1ccc(-c2ccc(-n3ccnc3)cc2)cc1,82*,-4,0,-1,-13,-2
COc1ccccc1CCC(=O)Nc1nccs1,-13,-1,3,1,9,-3
C#CCSc1ncc(-c2ccccc2)cn1,90*,-9,4,-2,2,5
COc1ccc(-n2c(SCC(=O)Nc3cccc4ccccc34)nnc2-c2ccco2)cc1,.,.,-2,2,.,.
CSC1SCC2C(=O)N(C)C(C(C)C)C(=O)OCC(NC(=O)c3cnc4ccccc4n3)C(=O)NC(C)C(=O)N(C)C1C(=O)N(C)C(C(C)C)C(=O)OCC(NC(=O)c1cnc3ccccc3n1)C(=O)NC(C)C(=O)N2C (centres undefined),42*,2,-7,-2,.,-26
O=C(N[C@@H]1CCCc2c1cnn2-c1ccc(F)cc1F)c1ccccn1,.,.,-8,0,.,.
Cc1ccc(OCCn2c(CCNC(=O)C3CCCCCC3)nc3ccccc32)cc1,.,.,-4,-1,.,.
CCCn1c(N)c(C(c2ccc(OC)cc2)N2CCN(c3ccccc3)CC2)c(=O)[nH]c1=O (centres undefined),38*,2,4,5,12,-1
O=C(NCc1ccc(F)c(F)c1)C1CCC(CNS(=O)(=O)c2cccc3cccnc23)CC1 (centres undefined),.,.,1,3,.,.
O=c1cc(-c2ccc(O)c(O)c2)oc2ccc3ccccc3c12,21,13,-6,4,.,7
S=C(Nc1ccc(Br)cc1)OC1CCC12CCC(c1ccccc1)CC2 (centres undefined),.,.,4,-4,.,.
CS(=O)(=O)N1N=C(c2cccs2)CC1c1ccccc1O (centres undefined),41*,-3,0,-1,-8,-9
N#CC1(C#N)C2=C(CCCC2)NC(c2ccccc2)C1(C#N)C#N (centres undefined),.,.,.,.,159*,.
SMILES,SKN-1 block,DAGLB inh,Tn6 DDE FP,DDE Tn7 FP inh,PolyA inhibitor,MT1-MMP act inh
COc1ccc(OC)c(NC(=S)N2CCN(Cc3ccccc3)CC2)c1,-2,-3,2,-2,-3,2
Cc1ccc(S(=O)(=O)NCCCCC(NC(=O)OC(C)(C)C)C(=O)O)cc1 (centres undefined) (tested in a mixture with another compound),35*,-2,3,8,10,-8
CCCCNC(=O)C[C@H]1C[C@@]2(C(=O)OC)C(=C[C@H](C(C)(C)C)O[C@@H]2C)N(Cc2ccc(Cl)cc2Cl)C1=O,.,.,0,-3,.,.
COC(=O)c1[nH]c2ccccc2c1NC(=O)C(C)N1CCOCC1 (centres undefined),38*,-5,-2,1,-4,-4
CCc1c(C(=O)C(C)O)c2n3c1CCC[C@@H]3CC2 (some centres undefined),.,.,4,-1,.,.
CCC(CC)C(=O)Nc1cccc(C(=O)Nc2ccc(S(N)(=O)=O)cc2)c1,1,-5,-3,0,-3,0
Cc1ccc(C)c(-n2c(CNC(=O)c3ccco3)nnc2SCC(=O)N2CCc3ccccc32)c1,39*,1,0,1,-1,0
O=C1NC(=S)SC1=Cc1ccccc1Cl,-17,18,-1,-3,.,5
Clc1ccc(-c2nnc(-c3cccnc3)o2)cc1,40*,-2,-1,4,-6,-4
CCCOc1cc(C)c(S(=O)(=O)NCc2cccs2)cc1C,44*,-10,-8,1,.,2
N#CCC[C@H]1CC[C@]2(CCCN(c3ccccc3)C2)O1,.,.,4,-6,.,.
CNC(=O)c1c(O)c2cccc3c2n(c1=O)CC3,-10,1,3,-2,-10,2
O=C(C=Cc1ccccc1)CC(c1ccccc1)N1CCOCC1 (centres undefined),83*,-5,-6,4,.,5
COc1ccc(-c2cc(=O)c3c(O)c(OC)c(O)cc3o2)cc1,4,1,0,2,4,9
O=C(NC1CCCC1)C(c1ccncc1)N(CC1CCCO1)C(=O)Cn1nnc(-c2cccs2)n1 (centres undefined),-14,-1,7,-4,-5,1
Cc1ccc2c(c1)c(C)c(C)n2CC(O)Cn1nnc2ccccc21 (centres undefined),60*,-1,-1,-1,-9,4
CCOC(=O)CN(C(=O)CNC(=O)c1cccs1)C(C(=O)NC1CCCCC1)c1cccs1 (centres undefined),46*,1,-4,0,-1,3
O=C(Cc1ccccc1)NNC(=O)Cc1ccccc1,4,1,0,6,-11,-2
C/C(=N\OC(=O)Nc1ccc(Cl)cc1)c1ccc(F)c(F)c1,10,-1,5,8,-5,0
Cc1cc(C)cc(OCC(C)CN2CCC(C(O)(c3ccccc3)c3ccccc3)CC2)c1 (centres undefined),.,.,7,0,.,.
CC1CN(C(=O)c2cccs2)CCN1C(=O)c1cccs1 (centres undefined),43*,3,3,2,-3,-4
C=CCSc1ncc(-c2ccccc2)cn1,73*,-9,2,-5,6,6
COC(=O)C12OCC34C(CC5C(C)=C(O)C(=O)CC5(C)C3C(O)C1O)OC(=O)C(OC(=O)C=C(C)C)C24 (centres undefined),41*,-1,1,-7,.,-36
COc1ccccc1C(=O)Nc1ccc2c(c1)nc(CCNC(=O)c1ccccc1)n2C,42*,.,-1,0,13,-1
COc1ccc2c(c1)CC/C(=C/c1ccco1)C2=O,60*,-11,2,-8,-20,3

# Bioassay records deposited in PubChem BioAssay by several laboratories.
